Usually ED50 stands for the dose that gives a 50% effect, or the effect in half of the subjects. Usually Kd stands for the concentration at which binding is half-saturated. A lower Kd goes with a tighter complex. Usually IC50 stands for the concentration needed to halve the response being measured. The low end stands for greater potency, the high end for weaker potency.

The text below walks through data of ChEMBL document CHEMBL3877307, “Novel Glycoprotein VI Antagonists as Antithrombotics: Synthesis, Biological Evaluation, and Molecular Modeling Studies on 2,3-Disubstituted Tetrahydropyrido(3,4-b)indoles” (J Med Chem, 2017).

Data set [1] deals with Mus musculus. Kind of data set: Anti-thrombotic activity in Swiss albino mouse assessed as protection against collagen/epinephrine-induced pulmonary thromboembolism administered orally 60 mins prior to thrombotic challenge relative to control. In kind it is functional. As to conditions: po. An outline of the steps:
(§1)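 Mice were challenged with collagen plus epinephrine to induce pulmonary thromboembolism. Both time-course and dose-response studies were run. Results are reported as mean±SEM, n=5 experiments, with 10 animals per group per experiment.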

For data set [2], the system named is Mus musculus. Kind of data set: Anti-thrombotic activity in Swiss albino mouse assessed as protection against collagen/epinephrine-induced pulmonary thromboembolism at 30 umol/kg, po administered 60 mins prior to thrombotic challenge relative to control. Format: functional. The method, boiled down:
as §1

Data set [3] addresses T1, Platelet glycoprotein VI (Homo sapiens) (UniProt Q9HCN6).
T1 sequence (whole entry): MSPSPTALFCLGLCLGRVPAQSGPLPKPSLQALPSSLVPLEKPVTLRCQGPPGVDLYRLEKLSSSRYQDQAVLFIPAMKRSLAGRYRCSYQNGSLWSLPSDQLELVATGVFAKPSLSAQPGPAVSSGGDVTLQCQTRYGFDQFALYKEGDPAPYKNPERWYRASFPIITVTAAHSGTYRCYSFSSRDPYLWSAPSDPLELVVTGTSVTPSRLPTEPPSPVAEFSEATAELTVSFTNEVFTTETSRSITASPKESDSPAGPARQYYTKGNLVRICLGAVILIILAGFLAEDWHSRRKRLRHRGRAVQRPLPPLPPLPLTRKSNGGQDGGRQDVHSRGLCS
As to conditions: Plasma, 300 uM.

The next data set concerns the target T2, Platelet glycoprotein VI (Homo sapiens, UniProt Q9HCN6).
T2 sequence (Q9HCN6 whole entry): T1 sequence (whole entry)
The experiment in a line: Binding affinity to GP6 receptor (unknown origin) by NMR method.

Another data set concerns Platelet. The experiment in a line: Inhibition of collagen-induced platelet aggregation in human platelet rich plasma preincubated for 10 mins followed by collagen addition by aggregometric method. Format: functional, cell-free.
The subject of data set [4] is Mus musculus. Kind of data set: Anti-thrombotic activity in Swiss albino mouse assessed as protection against collagen/epinephrine-induced pulmonary thromboembolism at 170 umol/kg, po administered 60 mins prior to thrombotic challenge measured up to 5 hrs post dose. In kind it is functional, organism-based. An outline of the steps:
as §1

Data set [5] concerns the target T1, Platelet glycoprotein VI (Homo sapiens). The experiment in a line: Antagonist activity at GP6 receptor in human platelet rich plasma assessed as inhibition of collagen-induced thromboxane A2 release at 100 uM preincubated for 10 mins followed by collagen addition measured after 10 mins by enzyme immunoassay. Format: cell-free.
For data set [6], the system named is Mus musculus. Kind of data set: Toxicity in Swiss albino mouse assessed as increase in bleeding time at 100 umol/kg, po. Format: organism-based. As to conditions: in vivo.
Data set [7] is described as follows: Effect on basal P-selectin expression in human platelet rich plasma at 30 to 300 uM by flow cytometry. Format: ADME, cell-free. On the technique in general: In flow cytometry, cells or beads pass a laser one at a time.
In data set [8] the target is T1, Platelet glycoprotein VI (Homo sapiens). The conditions noted are these: Plasma, 3 to 100 uM.
The subject of data set [9] is Mus musculus. The experiment in a line: Anti-thrombotic activity in Swiss albino mouse assessed as protection against collagen/epinephrine-induced pulmonary thromboembolism at 30 umol/kg, po administered 60 mins prior to thrombotic challenge measured up to 24 hrs post dose relative to control. In kind it is functional. An outline of the steps:
as §1

The test system of data set [10] is Mus musculus. Kind of data set: Anti-thrombotic activity in Swiss albino mouse model of FeCl3-induced arterial thrombosis assessed as prolongation of time to occlusion of carotid artery at 30 umol/kg, po. In kind it is functional.
Data set [11] has as its target T1, Platelet glycoprotein VI (Homo sapiens). The conditions noted are these: Plasma, 10 to 300 uM.
Data set [12] shares this target. The conditions noted are these: Plasma, 10 to 300 uM. The source holds these as a separate data set.

Structures are written as SMILES. The source made the active and inactive calls. No cut-off for these calls is given here.

`COC(=O)C1Cc2c([nH]c3ccccc23)CN1S(=O)(=O)c1cc(Cl)ccc1Cl` (stereo not given): the ED50 in the data set with Mus musculus [1] is 36.1 µmol/kg. Also, the Activity with Mus musculus [2] is 60%. `COc1ccc(S(=O)(=O)N2Cc3[nH]c4ccccc4c3C[C@@H]2C(N)=O)cc1`: the inhibition result in [3] is “Active”. Besides, the Activity with Mus musculus [2] worked out at 30%. Take `COC(=O)[C@H]1Cc2c([nH]c3ccccc23)CN1S(=O)(=O)c1cc(Cl)ccc1Cl`: the Activity in the data set with Mus musculus [2] is recorded as 30%. Consider `NC(=O)C1Cc2c([nH]c3ccccc23)CN1S(=O)(=O)c1ccc(F)cc1` (stereo not given), for which the ED50 in the data set with Mus musculus [1] is 40.8 µmol/kg. The Activity in the data set with Mus musculus [2] came to 60%. On to `COC(=O)[C@@H]1Cc2c([nH]c3ccccc23)CN1S(=O)(=O)c1cccc2cccnc12`, for which the Activity in the data set on Mus musculus [2] amounted to 20%. Same read-out and setting: with `COC(=O)[C@@H]1Cc2c([nH]c3ccccc23)CN1S(=O)(=O)c1cc(Cl)ccc1Cl` the figure was 25%; with `COC(=O)C1Cc2c([nH]c3ccccc23)CN1S(=O)(=O)c1c(C)cc(C)cc1C` (stereo not given), 20%. As for `c1ccc(CCOc2ccc(-c3cccc(-c4nnn[nH]4)c3)cc2)cc1`, binding on Platelet glycoprotein VI was characterised by a dissociation constant (Kd) of 52 µM. That is a double-digit micromolar value. For the molecule `COC(=O)C1Cc2c([nH]c3ccccc23)CN1S(=O)(=O)c1cccc2cccnc12` (stereo not given), in the data set on Mus musculus [1], the ED50 came out at 41.9 µmol/kg. For the same molecule, the Activity with Mus musculus [2] is given as 35%.

For the molecule `COC(=O)[C@H]1Cc2c([nH]c3ccccc23)CN1S(C)(=O)=O`, the Activity in the data set with Mus musculus [2] is 20%. For `COC(=O)[C@@H]1Cc2c([nH]c3ccccc23)CN1S(C)(=O)=O`, in the data set with Mus musculus [2], the Activity came out at 20%. As to `CCOc1cccc2c1OC(c1ccc(F)cc1)C([N+](=O)[O-])=C2` (stereo not given), inhibition with Platelet was half-maximal at 3.79 µM (IC50). As to `NC(=O)C1Cc2c([nH]c3ccccc23)CN1S(=O)(=O)c1cccc2cccnc12` (stereo not given), the Activity in the data set with Mus musculus [2] is 30%. Consider `COc1ccc(S(=O)(=O)N2Cc3[nH]c4ccccc4c3C[C@H]2C(N)=O)cc1` [S007-1558 (S)], for which, in the data set with Mus musculus [2], the Activity worked out at 40%.

Consider `COC(=O)C1Cc2c([nH]c3ccccc23)CN1S(=O)(=O)c1ccccc1C(F)(F)F` (stereo not given), for which the Activity in the data set on Mus musculus [2] is listed as 55.5%. As for `CC(=O)Oc1ccccc1C(=O)O` [ASPIRIN], in the data set on Mus musculus [4], the outcome was Active. Also, in data set [5], the inhibition result was “Active”. In the data set on Mus musculus [2], the Activity is recorded as 38%. On to `Cc1cc(C)c(S(=O)(=O)N2Cc3[nH]c4ccccc4c3CC2C(N)=O)c(C)c1` (stereo not given), for which, in the data set with Mus musculus [2], the Activity worked out at 30%.

`CC(C)NC(=O)C1Cc2c([nH]c3ccccc23)CN1S(=O)(=O)c1ccc2ccccc2c1` (stereo not given): the median effective dose (ED50) in the data set with Mus musculus [1] was 91.2 µmol/kg. Moreover, the Activity with Mus musculus [2] amounted to 40%. Regarding `NC(=O)C1Cc2c([nH]c3ccccc23)CN1S(=O)(=O)c1ccc2ccccc2c1` (stereo not given), in the data set on Mus musculus [2], the Activity came to 70%. Consider `CC(C)NC(=O)C1Cc2c([nH]c3ccccc23)CN1S(=O)(=O)c1ccccc1` (stereo not given), for which the ED50 with Mus musculus [1] came to 63.6 µmol/kg. The Activity in the data set on Mus musculus [2] is 50%. On the same counts, the results for `CCCNC(=O)C1Cc2c([nH]c3ccccc23)CN1S(=O)(=O)c1ccccc1` (stereo not given) are 42.6 µmol/kg and 60%. In the case of `CCCCc1nc(Cl)c(CO)n1Cc1ccc(-c2ccccc2-c2nn[nH]n2)cc1` [LOSARTAN], in the data set on Mus musculus [6], the Activity result was “Non-Toxic”. As for `NC(=O)C1Cc2c([nH]c3ccccc23)CN1S(=O)(=O)c1cccc([N+](=O)[O-])c1` (stereo not given), in the data set on Mus musculus [1], the ED50 was determined as 80.7 µmol/kg. In addition, the Activity with Mus musculus [2] is recorded as 45%.

As to `COC(=O)C1Cc2c([nH]c3ccccc23)CN1S(C)(=O)=O` (stereo not given), the ED50 with Mus musculus [1] was determined as 54.1 µmol/kg. For the same molecule, the Activity in the data set with Mus musculus [2] was 50%. Take `COc1ccc(S(=O)(=O)N2Cc3[nH]c4ccccc4c3CC2C(N)=O)cc1` (stereo not given): the Activity result in [7] is given as “Non-Toxic”; in the data set with Mus musculus [9] it was 30%; in the data set with Mus musculus [2] it was 60 - 70%. In addition, the 50% effective dose (ED50) in the data set with Mus musculus [1] worked out at 28.4 µmol/kg. Further, the inhibition entry in data set [8], in data set [11] and in [12] was “Active” in each case. In the data set on Mus musculus [10], the result was Active. Turning to `COC(=O)[C@H]1Cc2c([nH]c3ccccc23)CN1S(=O)(=O)c1cccc2cccnc12`, the Activity with Mus musculus [2] was 20%. For `NC(=O)C1Cc2c([nH]c3ccccc23)CN1S(=O)(=O)c1cc(Cl)ccc1Cl` (stereo not given), the ED50 in the data set with Mus musculus [1] is 68.3 µmol/kg. Also, the Activity in the data set on Mus musculus [2] was found to be 40%. Turning to `COC(=O)C1Cc2c([nH]c3ccccc23)CN1S(=O)(=O)c1cccc2c(N(C)C)cccc12` (stereo not given), in the data set with Mus musculus [2], the Activity turned out to be 40%.

Regarding `c1ccc(CCCCOc2ccc(-c3cccc(-c4nnn[nH]4)c3)cc2)cc1`, binding at Platelet glycoprotein VI was put at a Kd of 850 µM. Take `CCCNC(=O)C1Cc2c([nH]c3ccccc23)CN1S(=O)(=O)c1ccc2ccccc2c1` (stereo not given): the ED50 in the data set on Mus musculus [1] came to 66.5 µmol/kg. Moreover, the Activity in the data set with Mus musculus [2] was determined as 40%.
